Activity calls are given as the source filed them. The calls are words filed in the database; no cut-off is given here. Starred links: 1 amine or outer side, 2 acyl side, 3 side chain; linkers in the order of their positions; H or OH if unused. Positions of bridges follow the written chain, without caps; N, C: chain ends. Non-standard residues stand in square brackets, D forms with d. Residues, ends and D or L forms follow the SMILES beside them. *: point of attachment. NMeW = CN[C@@H](Cc1c[nH]c2ccccc12)C(=O)O; NH(CH2CH2O)2(CH2)6Cl = ClCCCCCCOCCOCCN*; Suc = O=C(CCC(=O)[*:2])[*:1]; Nle = CCCC[C@H](N)C(=O)O
Columns and labels:
[1] = test system: MDA-MB-468; test: Cytotoxicity against human MDA-MB-468 cells assessed as cell death at 30 uM incubated for 24 hrs by trypan blue assay; format: functional
[2] = biological target: T1, Calcium and integrin-binding protein 1 (Homo sapiens, UniProt Q99828); test: Displacement of Alexa Fluor 647 labelled UNC10245092 peptide from CIB1 (unknown origin) preincubated for 20 mins followed by Alexa-CIB1 phage peptide addition and measured after 20 to 30 mins by TR-FRET assay
T1 sequence (Q99828 whole entry): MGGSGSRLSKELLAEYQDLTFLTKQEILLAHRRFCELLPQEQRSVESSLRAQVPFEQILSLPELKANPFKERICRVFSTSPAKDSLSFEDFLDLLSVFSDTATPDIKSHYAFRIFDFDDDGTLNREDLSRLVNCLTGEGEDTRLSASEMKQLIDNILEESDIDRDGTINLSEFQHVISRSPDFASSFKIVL

[3] = Stability in human MDA-MB-468 cell lysates assessed as compound remaining at 150 uM after 24 hrs by LCMS method; format: ADME, subcellular; settings: read-out: Stabilty
Outline: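 Peptides were incubated in MDA-MB-468 cell lysates at 37 °C.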

[4] = Cytotoxicity against human MDA-MB-231 cells assessed as cell death at 30 uM incubated for 24 hrs by trypan blue assay; format: cell-based; settings: mda-mb-231, 24 h
[5] = biological target: T1, Calcium and integrin-binding protein 1; test: Binding affinity to full length CIB1 (unknown origin) at 300 uM by isothermal titration calorimetry
[6] = biological target: T2, Calcium and integrin-binding protein 1 (Homo sapiens) (UniProt Q99828); test: Inhibition of CIB1 in human MDA-MB-468 cells assessed as reduction in AKT activity after 6 to 24 hrs by Western blotting analysis; format: cell-based; settings: time 6-24 hrs
T2 sequence (whole entry): T1 sequence (Q99828 whole entry)
Outline: (§1)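 Cells were treated with peptide for 6 h and for 24 h alongside a DMSO vehicle control. Lysates were then immunoblotted for phospho-AKT, phospho-ERK and CIB1, and the levels were compared with the DMSO-treated cells.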

[7] = biological target: T2, Calcium and integrin-binding protein 1 (Homo sapiens); test: Inhibition of CIB1 in human MDA-MB-468 cells assessed as reduction in ERK activity after 6 to 24 hrs by Western blotting analysis; format: cell-based; settings: time 6-24 hrs; outline: as §1
[8] = biological target: T2, Calcium and integrin-binding protein 1 (Homo sapiens); test: Inhibition of CIB1 in human MDA-MB-468 cells assessed as reduction in CIB1 level after 6 hrs by Western blotting analysis; format: cell-based; outline: as §1
[9] = biological target: T2, Calcium and integrin-binding protein 1 (Homo sapiens); test: Inhibition of CIB1 in human MDA-MB-231 cells assessed as reduction in ERK activity after 6 to 24 hrs by Western blotting analysis; format: cell-based; settings: time 6-24 hrs; outline: as §1
[10] = biological target: T2, Calcium and integrin-binding protein 1 (Homo sapiens); test: Inhibition of CIB1 in human MDA-MB-231 cells assessed as reduction in AKT activity after 6 to 24 hrs by Western blotting analysis; format: cell-based; settings: time 6-24 hrs; outline: as §1
[11] = biological target: T2, Calcium and integrin-binding protein 1 (Homo sapiens); test: Inhibition of CIB1 in human MDA-MB-231 cells assessed as reduction in CIB1 level after 6 hrs by Western blotting analysis; format: cell-based; outline: as §1
[12] = biological target: T2, Calcium and integrin-binding protein 1 (Homo sapiens); test: Inhibition of CIB1 in human MDA-MB-231 cells assessed as reduction in pERK level after 6 to 24 hrs by Western blotting analysis; format: cell-based; settings: time 6-24 hrs; outline: as §1
[13] = biological target: T2, Calcium and integrin-binding protein 1 (Homo sapiens); test: Inhibition of CIB1 in human MDA-MB-231 cells assessed as reduction in pAKT level after 6 to 24 hrs by Western blotting analysis; format: cell-based; settings: time 6-24 hrs; outline: as §1
[14] = biological target: T2, Calcium and integrin-binding protein 1 (Homo sapiens); test: Inhibition of CIB1 in human MDA-MB-468 cells assessed as reduction in pERK level after 6 to 24 hrs by Western blotting analysis; format: cell-based; settings: time 6-24 hrs; outline: as §1
[15] = biological target: T2, Calcium and integrin-binding protein 1 (Homo sapiens); test: Inhibition of CIB1 in human MDA-MB-468 cells assessed as reduction in pAKT level after 6 to 24 hrs by Western blotting analysis; format: cell-based; settings: time 6-24 hrs; outline: as §1

Row | Compound | Activity [1] [%] | IC50 [2] [nM] | remaining at 24 h, 150 µM [3] [%] | Activity [4] [%] | other results
1 | CCCC[C@@H]1NC(=O)[C@H](Cc2ccc(O)cc2)NC(=O)CSC[C@@H](C(N)=O)NC(=O)[C@H](Cc2c[nH]c3ccccc23)NC(=O)[C@H](CC(C)C)NC(=O)[C@H]([C@@H](C)CC)NC(=O)[C@H](CC(C)C)NC(=O)[C@H](Cc2c[nH]c3ccccc23)NC(=O)[C@H](Cc2ccc(O)cc2)NC(=O)[C@@H]2CCCN2C(=O)[C@H](CCC(N)=O)NC1=O ({CH2CO}-Y[Nle]QPYWLILWC-NH2; thioether N-11) | 3.4 | 59 | 62.2 | 1.1 | –
2 | CC[C@H](C)[C@@H]1NC(=O)[C@H](CC(C)C)NC(=O)[C@H](Cc2c[nH]c3ccccc23)NC(=O)[C@H](Cc2ccc(O)cc2)NC(=O)[C@@H]2CCCN2C(=O)[C@H](CCC(N)=O)NC(=O)[C@H](C)NC(=O)[C@H](Cc2ccc(O)cc2)NC(=O)CSC[C@@H](C(N)=O)NC(=O)[C@H](Cc2c[nH]c3ccccc23)NC(=O)[C@H](CC(N)=O)NC1=O ({CH2CO}-YAQPYWLINWC-NH2; thioether N-11) | 2.7 | 9 | 21.9 | 1.5 | –
3 | CSCC[C@H](NC(=O)[C@H](C)NC(=O)CNC(=O)[C@H](Cc1ccc(O)cc1)NC(=O)[C@H](Cc1c[nH]c2ccccc12)NC(=O)[C@H](Cc1ccccc1)NC(=O)[C@H](CO)NC(=O)CNC(=O)CNC(=O)[C@H](CC(=O)O)NC(=O)[C@H](CCC(=O)O)NC(=O)CCC(=O)NCCOCCOCCCCCCCl)C(=O)N[C@@H](CCCCN)C(=O)N[C@@H](C)C(=O)N[C@@H](CC(C)C)C(=O)N[C@@H](Cc1ccc(O)cc1)C(=O)NCC(N)=O ({NH(CH2CH2O)2(CH2)6Cl-Suc}-EDGGSFWYGAMKALYG-NH2) | 1.7 | 46 | – | 9.5 | Kd [5]: 29.4 nM
4 | CSCC[C@H](NC(=O)[C@H](C)NC(=O)CNC(=O)[C@H](Cc1ccc(O)cc1)NC(=O)[C@H](C)NC(=O)[C@H](Cc1ccccc1)NC(=O)[C@H](CO)NC(=O)CNC(=O)CNC(=O)[C@H](CC(=O)O)NC(=O)[C@H](CCC(=O)O)NC(=O)[C@H](CCC(N)=O)NC(=O)[C@@H]1CCCN1C(=O)[C@H](CCCNC(=N)N)NC(=O)[C@H](CCCNC(=N)N)NC(=O)[C@H](CCCNC(=N)N)NC(=O)[C@H](CCC(N)=O)NC(=O)[C@H](CCCNC(=N)N)NC(=O)[C@H](CCCNC(=N)N)NC(=O)[C@H](CCCCN)NC(=O)[C@H](CCCCN)NC(=O)[C@H](CCCNC(=N)N)NC(=O)CNC(=O)CCC(=O)NCCOCCOCCCCCCCl)C(=O)N[C@@H](CCCCN)C(=O)N[C@@H](C)C(=O)N[C@@H](CC(C)C)C(=O)N[C@@H](C)C(=O)NCC(N)=O ({NH(CH2CH2O)2(CH2)6Cl-Suc}-GRKKRRQRRRPQEDGGSFAYGAMKALAG-NH2) | 1.1 | > 10000 | 0 | 1.9 | –
5 | CC[C@H](C)[C@@H]1NC(=O)[C@H](CC(C)C)NC(=O)[C@H](Cc2c[nH]c3ccccc23)NC(=O)[C@H](Cc2ccc(O)cc2)NC(=O)[C@@H]2CCCN2C(=O)[C@H](CCC(N)=O)NC(=O)[C@H](CCCCN)NC(=O)[C@H](Cc2ccc(O)cc2)NC(=O)CSC[C@@H](C(N)=O)NC(=O)[C@H](Cc2c[nH]c3ccccc23)NC(=O)[C@H](CC(N)=O)NC1=O ({CH2CO}-YKQPYWLINWC-NH2; thioether N-11) | 2.7 | 12 | 48.6 | 2 | inhibition [6]: inactive; inhibition [7]: inactive; inhibition [8]: inactive; inhibition [9]: inactive; inhibition [10]: inactive; Kd [5]: 6 nM; inhibition [11]: inactive
6 | CCCC[C@@H]1NC(=O)[C@H](Cc2ccc(O)cc2)N(C)C(=O)CSC[C@@H](C(N)=O)NC(=O)[C@H](Cc2c[nH]c3ccccc23)NC(=O)[C@@H](Cc2ccco2)NC(=O)[C@H]([C@@H](C)CC)NC(=O)[C@H](CC(C)C)NC(=O)[C@H](Cc2c[nH]c3ccccc23)NC(=O)[C@H](Cc2ccc(O)cc2)N(C)C(=O)[C@@H]2CCCN2C(=O)[C@H](CCC(N)=O)NC1=O | – | 3900 | – | – | –
7 | CC[C@H](C)[C@@H]1NC(=O)[C@H](CC(C)C)NC(=O)[C@H](Cc2c[nH]c3ccccc23)N(C)C(=O)[C@H](Cc2ccc(O)cc2)NC(=O)[C@@H]2CCCN2C(=O)[C@H](CCC(N)=O)NC(=O)[C@H](CCCCN)NC(=O)[C@H](Cc2ccc(O)cc2)NC(=O)CSC[C@@H](C(N)=O)NC(=O)[C@H](Cc2c[nH]c3ccccc23)NC(=O)[C@H](CC(N)=O)NC1=O ({CH2CO}-YKQPY[NMeW]LINWC-NH2; thioether N-11) | – | 59 | – | – | –
8 | CCCC[C@@H]1NC(=O)[C@H](Cc2ccc(O)cc2)N(C)C(=O)CSC[C@@H](C(N)=O)NC(=O)[C@H](Cc2c[nH]c3ccccc23)NC(=O)[C@H](CC(N)=O)NC(=O)[C@H]([C@@H](C)CC)NC(=O)[C@H](CC(C)C)NC(=O)[C@H](Cc2c[nH]c3ccccc23)NC(=O)[C@H](Cc2ccc(O)cc2)NC(=O)[C@@H]2CCCN2C(=O)[C@@H](CCC(C)C)NC1=O | – | 840 | – | – | –
9 | CSCC[C@H](NC(=O)[C@H](C)NC(=O)CNC(=O)[C@H](Cc1ccc(O)cc1)NC(=O)[C@H](Cc1c[nH]c2ccccc12)NC(=O)[C@H](Cc1ccccc1)NC(=O)[C@H](CO)NC(=O)CNC(=O)CNC(=O)[C@H](CC(=O)O)NC(=O)[C@H](CCC(=O)O)NC(=O)[C@H](CCC(N)=O)NC(=O)[C@@H]1CCCN1C(=O)[C@H](CCCNC(=N)N)NC(=O)[C@H](CCCNC(=N)N)NC(=O)[C@H](CCCNC(=N)N)NC(=O)[C@H](CCC(N)=O)NC(=O)[C@H](CCCNC(=N)N)NC(=O)[C@H](CCCNC(=N)N)NC(=O)[C@H](CCCCN)NC(=O)[C@H](CCCCN)NC(=O)[C@H](CCCNC(=N)N)NC(=O)CNC(=O)CCC(=O)NCCOCCOCCCCCCCl)C(=O)N[C@@H](CCCCN)C(=O)N[C@@H](C)C(=O)N[C@@H](CC(C)C)C(=O)N[C@@H](Cc1ccc(O)cc1)C(=O)NCC(N)=O ({NH(CH2CH2O)2(CH2)6Cl-Suc}-GRKKRRQRRRPQEDGGSFWYGAMKALYG-NH2) | 57.1 | 150 | 0 | 9.6 | inhibition [12]: Active; inhibition [13]: Active; inhibition [14]: Active; inhibition [8]: Active; inhibition [11]: Active; inhibition [15]: Active
